According to the array DNA melting data of Ke et al. (doi:10.1101/2024.01.08.574731):

Tests used:
[1] = melting temperature; fluorescence melt of hairpins on a sequencing array, two-state fit, raised by 9.35 °C to match UV melts; settings: sodium 0.088 M
In short: (§1)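 Cy3 signals were normalised both to pre-quench Cy3 and to control constructs. They came from library hairpins carrying annealed Cy3 and quencher oligos on a sequenced MiSeq flow cell, imaged in 50 mM Na-HEPES pH 8.0, 25 mM NaCl, in 2.5 °C steps up to 60 °C. Bootstrapped two-state fits gave melting temperature and folding enthalpy, and four replicates were combined by inverse variance. Fitted temperatures were then raised by 9.35 °C to match UV melts.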

[2] = folding enthalpy; higher = less favourable; fluorescence melt of hairpins on a sequencing array, two-state fit; settings: sodium 0.088 M
In short: as §1

Sequence	Tm [1] [°C]	folding enthalpy [2] [kcal/mol]
GATCGTTACAACGATC ((((((....))))))	57.3	-39
GTCTACGAAAGTAGAGAC ((((((....)))..)))	40.1	-12.8
GCGGAGATCCGC ((((....))))	54.2	-26.2
GATCGAGTAATCGATC ((((((....))))))	57.4	-39
GATCACTGAAGTGATC ((((((....))))))	56.8	-36.4
CGGTCGGAAACGAATCCG ((((((....)))..)))	37	-25.8
GGATTCGAAAGAAAATCC ((((((....)))..)))	29.9	-21.4
GTCTGCGAAAGCACGAC ((((((....))).)))	50.2	-21.5
GACCACCGAAAGGTTGTC (((.(((....))).)))	48.2	-32.2
GCAAGCGAAAGCTTTGC ((((((....))).)))	53.7	-21
GCACGCGAAAGCGAGTGC ((((((....)))..)))	59.5	-21.1
CGGCCGGAAACGGTCCCG ((((((....)))..)))	41	-13.1
GGGTCTCGAAAGAGTCCC (((.(((....))).)))	53.8	-36.9
GGGAGCTCGAAAGAGCCC (((..(((....))))))	57.2	-11.2
GATCTCATGAGAGATC ((((((....))))))	54.2	-32
GAAGTACGAAAGTATTTC (((.(((....))).)))	40.5	-28.9
GCACCCGAAAGGGATGC ((((((....))).)))	60.5	-28.7
GGGGGTCGAAAGACGCCC (((.(((....))).)))	68.7	-21.5
GCCACCGAAAGGTACGGC ((((((....)))..)))	49	-24.9
GATCGGGCATCCGATC ((((((....))))))	63.3	-41.9
GGGCCCGAAAGGGATCCC ((((((....)))..)))	56.6	-14.9
GATGACGGAAACGTCGTC ((.((((....)))).))	52.8	-43.3
GCCAATGGAAACACTGGC ((((.((....)).))))	41.9	-31.9
GGAATGTCGAAAGACTCC (((..(((....))))))	32.6	-14.3

Sequence	Tm [1] [°C]	folding enthalpy [2] [kcal/mol]
GACACTGGAAACAGTATC ((.((((....)))).))	30.4	-17.6
GGAGTACGAAAGTAGTCC (((.(((....))).)))	55.2	-40.4
GGATTAGGAAACTAATCC (((((((....)))))))	55	-40.5
GGACCACGAAAGTGTCC (((.(((....))))))	56.1	-22
GCCTTGAAAAAGGC (((((....)))))	58.1	-24.4
GTCAATGGAAACATTGAC (((((((....)))))))	58.9	-39.8
GCTCTGCGAAAGCCGTGC ((.(.((....)).).))	36.2	-11.9
GCGATGTTCGC ((((...))))	49.9	-18.5
GCGGCTGGAAACAACCGC ((((.((....)).))))	54	-45
GACCTCACGAAAGTGGTC (((..(((....))))))	37.4	-20.7
GAACCCGGAAACGGGCTC ((.((((....)))).))	47.3	-15.4
GCCTTGCGAAAGCGAAGC ((.(.((....)).).))	45	-8.01
GATCGCAGGAGCGATC ((((((....))))))	68.3	-26.6
GCAGGGCGAAAGCGCAGC ((.(.((....)).).))	54.8	-11.9
GCTTCACGAAAGTGGAGC (((.(((....))).)))	58.3	-43.7
GATCACTACTGTGATC ((((((....))))))	56.5	-42
GAACTCCGAAAGGATTC (((.(((....))))))	37.1	-17
GTCATGGGAAACCGTGAC ((((.((....)).))))	52.9	-42.3
GATCCCGTCGGGGATC ((((((....))))))	64.1	-35.1
GACCACCGAAAGGTCGTC (((.(((....))).)))	45.1	-29.5
GATTTGCCGAAAGGCATC (((..(((....))))))	21.9	-5.81
GGCCTCGGAAACGAAGCC (((.(((....))).)))	47.8	-30.8
GAGTAGGGAAACCTACCC (.(((((....))))).)	35.1	-15.4
GCTGTCGAAAGACCGAGC ((((((....)))..)))	37	-21

Sequence	Tm [1] [°C]	folding enthalpy [2] [kcal/mol]
GCCAGGCGAAAGCGGGGC (((..((....))..)))	63.2	-23.9
GATCAAATTCTTGATC ((((((....))))))	41.4	-32.6
GTGCGCTCGAAAGAGCAC (((..(((....))))))	59.9	-14.1
GTCCACGAAAGTGCGAC ((((((....))).)))	50.9	-22.8
GATCGTCACGACGATC ((((((....))))))	57.8	-43.1
GCGGATAACCGC ((((....))))	53	-19.6
GACCGCGGAAACGCGACC (..((((....))))..)	28.9	-7.67
GGGAGGGGAAACCCCCCC (((.(((....))).)))	53.3	-38.7
GCGAAACGTCGC ((((....))))	47.8	-19.5
CGGTTCGGAAACGACCCG (((.(((....))).)))	50	-33
GATCGGAATGCCGATC ((((((....))))))	54.9	-33.7
GCGTAGCTACGC ((((....))))	68.1	-12.6
GCGGGGAGCCGC ((((....))))	62.7	-14.4
GATCAATCTTTGATC ((((((...))))))	44.6	-28.2
GCGGACGAAAGTCCACGC ((((((....)))..)))	58.9	-15.2
GGGTACGAAAGTATTCCC ((((((....)))..)))	35.5	-20.4
CGGCCCGGAAACGGTCCG (((.(((....))).)))	55.3	-45.1
GTCTCCGAAAGGAGAGAC ((((((....)))..)))	48	-11.4
GTTCCCGGAAACGGGGAC ((.((((....)))).))	58.5	-26.8
GAGGTAGGAAACTGCCTC ((((.((....)).))))	49.9	-37.1
GCTTGGCGAAAGCGACGC ((.(.((....)).).))	45.5	-13.2
GCGTAGCGAAAGCAAGGC ((.(.((....)).).))	35.5	-7.5
GAGTACGAAAGTAGCCTC ((((((....)))..)))	27.3	-11.8
GATAAGGGAAACCTTATC (((((((....)))))))	49.7	-44.2

Sequence	Tm [1] [°C]	folding enthalpy [2] [kcal/mol]
CGGGAACGGAAACGTCCG (((..(((....))))))	43.1	-22.2
GTAGTAGAAATACTAC ((((((....))))))	43.1	-26.1
GCGTCTTCACGC ((((....))))	51.4	-26.9
GATAGCGGAAACACTATC (((((.(....).)))))	36.5	-27.6
GATCTGACAACAGATC ((((((....))))))	46.5	-36.6
GATCAGAGTCTGATC ((((((...))))))	47.4	-39.1
CGAGACGGAAACGTTCG (((.(((....))))))	40.9	-26.3
GTATCTGGAAACGGATAC (((((.(....).)))))	44.8	-38
GGTTAGGGAAACCTGATC (.(.(((....))).).)	31	-11.7
GCTGTAGAAATACAGC ((((((....))))))	56.9	-34.7
GATCGGTGCCCGATC ((((((...))))))	58	-40.8
GGAATCGGAAACAATTCC (((((.(....).)))))	32.6	-27.8
GCCCAAGGAAACCTAGGC (((.(.(....).).)))	32.8	-22.2
GCTTCCGGAAACGGGAGC (((.(((....))).)))	59.5	-40.1
GTAACGCGAAAGCGATAC (((.(((....))).)))	51	-24.1
GATCCCGCGTGGGATC ((((((....))))))	59.9	-38.4
GATCCACTGGTGGATC ((((((....))))))	59.1	-39.4
GATGGGGGAAACCCCACC (.(((((....))))).)	39.9	-12.6
GACCACGAAAGTGATGTC ((((((....)))..)))	38.3	-17.6
GAAAGGGGAAACCTTTTC ((((.((....)).))))	34.2	-27.1
GACCCGACGAAAGTCGTC (((..(((....))))))	25.9	-6.62
